ChEMBL document CHEMBL5252672, “Inhibition of mitochondrial metabolism by (-)-jerantinine A: synthesis and biological studies in triple-negative breast cancer cells” (RSC Med Chem, 2023)
Activity calls are given as the source filed them. The rule behind the calls is not given here.

Key:
[1] = tested on: MDA-MB-231; assay: Effect on metabolism in human MDA-MB-231 cells assessed as reduction in intracellular aspartate level at 5 uM incubated for 16 hrs by LC-MS based metabolomics analysis; assay type: functional, cell-based
Outline: (§1)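 MDA-MB-231 cells in RPMI-1640 plus 10% FBS, treated 16 h with DMSO vehicle or compound at 5 μM. Untargeted metabolic profiling followed, with normalized metabolite levels compared between treated and vehicle groups.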

[2] = tested on: MDA-MB-231; assay: Antiproliferative activity against human MDA-MB-231 cells; assay type: functional, cell-based
Outline: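 MDA-MB-231 cells grown in RPMI-1640 with 10% FBS at 37°C, 5% CO2. Seeded at 2000 cells/well, then exposed to graded compound concentrations, medium renewed every 2–3 days. On day 5, viability read by CyQUANT fluorescence (cellular DNA content).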

[3] = tested on: MDA-MB-231; assay: Induction of ROS generation in human MDA-MB-231 cells at 2.5 to 40 uM incubated for 24 hrs by bioluminescence assay; assay type: functional, cell-based; settings: dose 2.5-40 µM
Outline: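 MDA-MB-231 cells stably carrying the lentiviral OxiLuc oxidative-stress reporter, sorted by FACS for mStrawberry. Plated at 5x10³ cells/well the day before, then given escalating doses for 24 h. Bioluminescence imaged on an IVIS Spectrum, and per-well photon flux quantified as photons/s/sr/cm².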

[4] = Cytotoxicity against vincristine-resistant human VJ-300 cells; assay type: functional, cell-based
[5] = Cytotoxicity against human MCF-10A cells; assay type: toxicity, cell-based
[6] = tested on: MCF7; assay: Cytotoxicity against human MCF7 cells; assay type: functional, cell-based
[7] = Effect on metabolism in human MDA-MB-231 cells assessed as reduction in N-acetylaspartate level at 5 uM incubated for 16 hrs by LC-MS based metabolomics analysis; assay type: functional; design: scale not given: the % may be the effect or the level left; outline: as §1
[8] = Effect on metabolism in human MDA-MB-231 cells assessed as reduction in carbamoyl aspartate level at 5 uM incubated for 16 hrs by LC-MS based metabolomics analysis; assay type: functional; design: scale not given: the % may be the effect or the level left; outline: as §1
[9] = Effect on metabolism in human MDA-MB-231 cells assessed as reduction in argininosuccinic-acid level at 5 uM incubated for 16 hrs by LC-MS based metabolomics analysis; assay type: functional; design: scale not given: the % may be the effect or the level left; outline: as §1
[10] = Inhibition of pyrimidine biosynthesis in human MDA-MB-231 cells assessed as fold increase in cytidine levels at 5 uM incubated for 16 hrs by LC-MS based metabolomics analysis; assay type: functional; outline: as §1
[11] = tested on: MDA-MB-231; assay: Effect on metabolism in human MDA-MB-231 cells assessed as change in intracellular metabolite abundances at 5 uM incubated for 16 hrs by LC-MS based metabolomics analysis; assay type: functional, cell-based; outline: as §1
[12] = tested on: T47D; assay: Cytotoxicity against human T47D cells; assay type: functional, cell-based

CC[C@]12C=CCN3CC[C@]4(C(=C(C(=O)OC)C1)Nc1cc(OC)c(OS(=O)(=O)F)cc14)[C@@H]32
Activity [1]: inactive
IC50 [2]: 3720 nM
Activity [3]: inactive

CC[C@]12C=CCN3CC[C@@]4(C5=CC(=O)C(OC)=CC5=NC4=C(C(=O)OC)C1)[C@@H]32
IC50 [2]: 1960 nM
Activity [3]: inactive

CC[C@]12C=CCN3CC[C@]4(C(=C(C(=O)OC)C1)Nc1ccc(OS(=O)(=O)F)cc14)[C@@H]32
IC50 [2]: 6170 nM
Activity [3]: inactive

CC[C@]12C=CCN3CC[C@]4(C(=C(C(=O)OC)C1)Nc1cc(OC)c(OC(C)=O)cc14)[C@@H]32 [JERANTININE A ACETATE]
IC50 [4]: 830 nM
IC50 [2]: 2600 nM
IC50 [5]: 18800 nM

CC[C@]12C=CCN3CC[C@]4(C(=C(C(=O)OC)C1)Nc1cc(OC)c(O)cc14)[C@@H]32 [JERANTININE A]
IC50 [6]: 720 nM
Activity [7]: 90%
Activity [8]: 90%
Activity [1]: Active
Activity [9]: 90%
fold change (FC) [10]: 10
IC50 [2]: 1920 nM
Activity [11]: Active
IC50 [12]: 720 nM
IC50 [5]: 960 nM
Activity [3]: Active

CC[C@]12C=CCN3CC[C@]4(C(=C(C(=O)OC)C1)Nc1ccc(O)cc14)[C@@H]32 [MELODININE P]
IC50 [2]: 1060 nM
Activity [3]: Active

CC[C@]12C=CCN3CC[C@]4(C(=C(C(=O)OC)C1)Nc1ccccc14)[C@@H]32 [TABERSONINE]
IC50 [2]: 5590 nM
Activity [3]: inactive
